# Assay results from ChEMBL document CHEMBL5705901, “Exploiting selective BCL-2 family inhibitors to dissect cell survival dependencies and define improved strategies for cancer therapy” (Sci Transl Med, 2015).
# The source made the active and inactive calls. The calls are words filed in the database; no cut-off is given here.
# Legend:
# NCI-H358 = experiment: Antitumor activity against human NCI-H358 cells xenografted in po dosed SCID mouse assessed as tumor growth delay relative to control; format: functional
# Procedure, shortened: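 Tumor volume-based endpoints. TGD = 100(T/C − 1), where T and C are the median times for the treated and control groups to reach 1 cm3. Groups were five mice for NCI-H747 and OVCAR-5 and eight for NCI-H358. Docetaxel was given intravenously and the test agent orally.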
# MOLT-4 [1] = experiment: Inhibition of Bcl-xl/BIM in human MOLT-4 cells at 0.1 to 1000 nM measured after 4 hrs by co-immunoprecipitation based electrochemiluminescent ELISA; format: cell-based; details: dose 0.1-1000 nM
# Procedure, shortened: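 Molt-4 cells treated 4 h with increasing concentrations; BCL-XL–BIM and BCL-2–BIM complexes measured quantitatively; mean of triplicate experiments, error as SD.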
# MOLT-4 [2] = experiment: Induction of apoptosis in human MOLT-4 cells assessed as increase in annexin V positive cells upto 500 nM incubated for 24 hrs by Annexin V staining based analysis; format: functional, cell-based
# Procedure, shortened: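 Molt-4 cells were preincubated for 1 h with or without Z-VAD-fmk (75 μM), then treated for 24 h with increasing concentrations. Phosphatidylserine exposure was measured by annexin V staining. Values are the mean of triplicate experiments ± SD.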
# [3] = Toxicity in po dosed SCID-bg mouse assessed as body weight loss relative to control; format: organism-based; details: in vivo
# A549 [4] = experiment: Synergistic antitumor activity against 3 times passaged human A549 cells xenografted in po dosed SCID mouse assessed as tumor growth delay in presence of docetaxel relative to control; format: functional
# Procedure, shortened: (§1)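 Xenografts dosed with oral inhibitor plus intravenous docetaxel. TGImax = 100(1 − Tv/Cv), from mean treated and control tumor volumes; TGD = 100(T/C − 1), from median times to reach 1 cm3. Group size 5 mice (NCI-H747, A549-FP3, EBC-1, OVCAR-5), 8 (NCI-H358), 10 (NCI-H1650).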
# A549 [5] = experiment: Synergistic antitumor activity against 3 times passaged human A549 cells xenografted in po dosed SCID mouse assessed as maximum tumor growth inhibition in presence of docetaxel relative to control; format: functional; procedure, shortened: as §1
# EBC-1 = experiment: Antitumor activity against human EBC-1 cells xenografted in po dosed SCID-bg mouse assessed as tumor growth delay relative to control; format: functional
# [6] = Toxicity in po dosed SCID mouse assessed as tolerance in presence of docetaxel; format: organism-based; details: in vivo
# MEF [7] = experiment: Cytotoxicity against BAX knockout MEF cells assessed as reduction in cell viability incubated for 48 hrs by CellTiter-Glo cell vaibility assay; format: toxicity, cell-based; details: mouse
# [8] = Toxicity in Sprague-Dawley rat assessed as inhibition of […] by measuring reduction in circulating platelets at 7 mg/kg, po administered daily for 5 days and measured on day 6 by microscopic analysis; format: organism-based; details: in vivo, 144 h, time 6 day
# Procedure, shortened: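 Male Sprague-Dawley rats, n = 10 per group: docetaxel 5 mg/kg i.v. once, or oral inhibitor daily for 5 days (30, 50 or 7 mg/kg depending on agent), alone or combined with docetaxel, against vehicles. Total neutrophil and platelet counts in blood collected on day 6; Tukey-Kramer test versus vehicle.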
# [9] = biological target: Induced myeloid leukemia cell differentiation protein Mcl-1 (Homo sapiens, UniProt Q07820); experiment: Binding affinity to MCL-1 (unknown origin) assessed as dissociation constant incubated for 1 hrs by TR-FRET assay
# Induced myeloid leukemia cell differentiation protein Mcl-1, sequence (Q07820 whole entry): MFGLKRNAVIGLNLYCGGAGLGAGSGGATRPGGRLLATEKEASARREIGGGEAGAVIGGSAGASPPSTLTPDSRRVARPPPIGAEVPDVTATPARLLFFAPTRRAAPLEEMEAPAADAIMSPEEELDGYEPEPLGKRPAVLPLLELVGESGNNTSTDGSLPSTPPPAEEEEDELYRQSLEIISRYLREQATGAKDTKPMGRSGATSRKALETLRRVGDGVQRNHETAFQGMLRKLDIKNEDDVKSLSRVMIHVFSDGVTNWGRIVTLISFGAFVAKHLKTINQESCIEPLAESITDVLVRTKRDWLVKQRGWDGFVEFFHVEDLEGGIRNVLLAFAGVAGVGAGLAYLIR
# MDA-MB-231 = experiment: Induction of apoptosis in LC3 positive human MDA-MB-231 cells assessed as accumulation of cells with sub-G0-G1 DNA content at 1 uM incubated for 48 hrs in presence of docetaxel by flow cytometric analysis; format: functional, cell-based
# [10] = Antiproliferative activity against human ME-1 assessed as reduction in cell viability incubated for 48 hrs by CellTiter-Glo cell vaibility assay; format: functional, cell-based; details: ME-1, 48 h
# Procedure, shortened: (§2)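 Tumour cell lines (SCLC panel and AML panel) exposed to increasing concentrations for 48 hours, then cell viability measured. Cell-killing EC50 taken from the concentration-response.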
# OCI-AML2 = experiment: Antiproliferative activity against human OCI-AML2 assessed as reduction in cell viability incubated for 48 hrs by CellTiter-Glo cell vaibility assay; format: functional, cell-based; details: OCI-AML2, 48 h; procedure, shortened: as §2
# MOLM-13 = experiment: Antiproliferative activity against human MOLM-13 assessed as reduction in cell viability incubated for 48 hrs by CellTiter-Glo cell vaibility assay; format: functional, cell-based; details: MOLM-13, 48 h; procedure, shortened: as §2
# DMS-79 = experiment: Antiproliferative activity against human DMS 79 assessed as reduction in cell viability incubated for 48 hrs by CellTiter-Glo cell vaibility assay; format: functional, cell-based; details: DMS-79, 48 h; procedure, shortened: as §2
# NCI-H69 = experiment: Antiproliferative activity against human NCI-H69 assessed as reduction in cell viability incubated for 48 hrs by CellTiter-Glo cell vaibility assay; format: functional, cell-based; details: NCI-H69, 48 h; procedure, shortened: as §2
# MDA-MB-175-VII = experiment: Induction of apoptosis in human MDA-MB-175-VII cells assessed as accumulation of cells with sub-G0-G1 DNA content at 1 uM incubated for 48 hrs in presence of docetaxel by flow cytometric analysis; format: functional, cell-based
# [11] = Antiproliferative activity against human UKE-1 harboring JAK2 V617F mutant assessed as reduction in cell viability incubated for 48 hrs by CellTiter-Glo cell vaibility assay; format: functional, cell-based; details: UKE1, 48 h; procedure, shortened: as §2
# SK-BR-3 = experiment: Induction of apoptosis in human SK-BR-3 cells assessed as accumulation of cells with sub-G0-G1 DNA content at 1 uM incubated for 48 hrs in presence of docetaxel by flow cytometric analysis; format: functional, cell-based
# NCI-H1836 = experiment: Antiproliferative activity against human NCI-H1836 assessed as reduction in cell viability incubated for 48 hrs by CellTiter-Glo cell vaibility assay; format: functional, cell-based; details: NCI-H1836, 48 h; procedure, shortened: as §2
# [12] = Antiproliferative activity against human HNT-34 assessed as reduction in cell viability incubated for 48 hrs by CellTiter-Glo cell vaibility assay; format: functional, cell-based; details: HNT-34, 48 h; procedure, shortened: as §2
# LXFL 529 = experiment: Synergistic antiproliferative activity against human LXFL 529 cells assessed as reduction in cell viability by measuring bliss sum score incubated for 72 hrs in presence of docetaxel by CellTiter-Glo cell vaibility assay; format: functional
# NCI-H838 = experiment: Synergistic antiproliferative activity against human NCI-H838 cells assessed as reduction in cell viability by measuring bliss sum score incubated for 72 hrs in presence of docetaxel by CellTiter-Glo cell vaibility assay; format: functional
# SK-OV-3 = experiment: Synergistic antiproliferative activity against human SK-OV-3 cells assessed as reduction in cell viability by measuring bliss sum score incubated for 72 hrs in presence of docetaxel by CellTiter-Glo cell vaibility assay; format: functional
# OVCAR-4 = experiment: Antagonistic antiproliferative activity against human OVCAR-4 cells assessed as reduction in cell viability by measuring bliss sum score incubated for 72 hrs in presence of docetaxel by CellTiter-Glo cell vaibility assay; format: functional
# MEF [13] = experiment: Cytotoxicity against Mcl-1 knockout MEF cells assessed as reduction in cell viability incubated for 48 hrs by CellTiter-Glo cell vaibility assay; format: toxicity, cell-based; details: mouse
# NCI-H460 = experiment: Synergistic antiproliferative activity against human NCI-H460 cells assessed as reduction in cell viability by measuring bliss sum score incubated for 72 hrs in presence of docetaxel by CellTiter-Glo cell vaibility assay; format: functional
Structure (SMILES),inhibition (MOLT-4 [1]),Activity (MEF [7]),Ki [9] [nM],EC50 [10] [nM],EC50 (OCI-AML2) [nM],EC50 (MOLM-13) [nM],EC50 (DMS-79) [nM],EC50 (NCI-H69) [nM],EC50 [11] [nM],EC50 (NCI-H1836) [nM],EC50 [12] [nM],further results
Cc1c(-c2ccc(N3CCc4cccc(C(=O)Nc5nc6ccccc6s5)c4C3)nc2C(=O)O)cnn1CC12CC3CC(CC(C3)C1)C2,Active,Non-Toxic,142,–,–,–,–,–,–,–,–,Activity (NCI-H358): 80%; Activity (MOLT-4 [2]): Active; Activity [3]: < 9%; Activity (A549 [4]): 131%; TGI (A549 [5]): 74%; Activity (EBC-1): 22%; Activity [6]: Non-Toxic; Activity [8]: Toxic
CC1(C)CCC(c2ccc(Cl)cc2)=C(CN2CCN(c3ccc(C(=O)NS(=O)(=O)c4ccc(N[C@H](CCN5CCOCC5)CSc5ccccc5)c(S(=O)(=O)C(F)(F)F)c4)cc3)CC2)C1 [NAVITOCLAX],–,–,–,> 5000,11,30,440,180,50,260,30,Activity (MDA-MB-231): Active; Activity (MDA-MB-175-VII): Active; Activity (SK-BR-3): Active
CN(C)CC#Cc1ccc(OCCCc2sc(N3CCc4cccc(C(=O)Nc5nc6ccccc6s5)c4C3)nc2C(=O)O)c(F)c1 [A-1155463],Active,Non-Toxic,> 444,> 5000,> 5000,> 5000,1440,3200,490,15,680,Activity_index (LXFL 529): 734; Activity_index (NCI-H838): 128; Activity_index (SK-OV-3): 747; Activity_index (OVCAR-4): -129; Activity (MEF [13]): Toxic; Activity_index (NCI-H460): 105
